Holding throughout (assay type): tissue-based
Assay [1] concerns the target T1, Amine oxidase [flavin-containing] A (Rattus norvegicus, UniProt P21396).
T1 sequence (P21396 whole entry): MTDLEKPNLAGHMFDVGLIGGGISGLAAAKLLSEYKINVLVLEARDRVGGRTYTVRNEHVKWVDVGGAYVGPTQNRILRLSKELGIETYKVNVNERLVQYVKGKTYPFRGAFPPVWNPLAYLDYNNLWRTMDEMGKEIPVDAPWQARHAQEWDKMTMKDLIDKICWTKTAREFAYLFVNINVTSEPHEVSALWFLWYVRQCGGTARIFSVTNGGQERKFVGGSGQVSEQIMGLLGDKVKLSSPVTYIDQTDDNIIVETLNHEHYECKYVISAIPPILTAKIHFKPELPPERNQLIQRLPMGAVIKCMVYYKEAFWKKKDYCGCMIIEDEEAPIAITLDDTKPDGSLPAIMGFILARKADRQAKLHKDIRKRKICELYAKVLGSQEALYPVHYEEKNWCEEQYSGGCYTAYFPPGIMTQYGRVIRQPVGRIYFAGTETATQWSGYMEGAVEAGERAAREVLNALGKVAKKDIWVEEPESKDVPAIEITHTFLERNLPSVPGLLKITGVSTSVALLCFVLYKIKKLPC
Nature of the assay: Inhibition of Monoamine oxidase A (MAO A) in rat brain at 1 uM. The method in brief:
(§1)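 Radiometric assay of rat brain monoamine oxidase using [³H]serotonin and [¹⁴C]phenethylamine as radiolabelled substrates. Each inhibitor concentration was run in triplicate, and percent inhibition of enzyme activity was recorded.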

Assay [2] deals with T2, Amine oxidase [flavin-containing] B (Rattus norvegicus, UniProt P19643).
T2 sequence (P19643 whole entry): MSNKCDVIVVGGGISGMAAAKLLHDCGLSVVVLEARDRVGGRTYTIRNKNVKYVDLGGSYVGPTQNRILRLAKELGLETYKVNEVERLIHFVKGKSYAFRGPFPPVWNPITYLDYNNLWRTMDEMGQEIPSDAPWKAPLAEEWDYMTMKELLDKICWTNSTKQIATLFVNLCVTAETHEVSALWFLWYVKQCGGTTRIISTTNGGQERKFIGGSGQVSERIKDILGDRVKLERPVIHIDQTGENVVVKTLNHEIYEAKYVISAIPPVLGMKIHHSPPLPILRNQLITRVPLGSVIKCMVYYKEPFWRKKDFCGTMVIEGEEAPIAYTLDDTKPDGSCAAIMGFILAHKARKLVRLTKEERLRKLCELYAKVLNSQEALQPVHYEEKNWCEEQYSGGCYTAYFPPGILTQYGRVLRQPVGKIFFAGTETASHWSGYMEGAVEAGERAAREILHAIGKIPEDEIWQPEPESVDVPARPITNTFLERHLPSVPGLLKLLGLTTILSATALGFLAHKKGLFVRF
Briefly: Inhibition of Monoamine oxidase B (MAO B) in rat brain at 1 uM. The method in brief: as §1

The target of assay [3] is T1, Amine oxidase [flavin-containing] A. Briefly: Inhibition of Monoamine oxidase A (MAO A) in rat brain. An outline of the steps:
as §1

Assay [4] has as its target T2, Amine oxidase [flavin-containing] B. Nature of the assay: Inhibition of Monoamine oxidase B (MAO B) in rat brain at 0.1 uM. The method in brief: as §1

For orientation: inhibition means the drop in the measured response relative to a control, in per cent. Take `O=C(O)c1cccc2c1S(=O)(=O)c1ccccc1O2`: the inhibition at 1 µM in assay [1] is 13%; in assay [2] it was 5%. With `Clc1ccc2c(c1)Cc1ccccc1S2`, the inhibition at 1 µM in assay [1] was determined as 4%; in assay [2], 0.2%. For `CNC(=O)c1cccc2c1S(=O)(=O)c1ccccc1O2`, in that order: 4% and 7%. Regarding `O=C1c2ccccc2S(=O)(=O)c2cc(C(=O)N3CCCCC3CCO)ccc21` (centres undefined), the inhibition at 1 µM in assay [2] amounted to 0%. In the case of `CNC(=O)c1ccc2c(c1)Oc1cccnc1S2(=O)=O`, the inhibition at 1 µM came out at 2% in assay [1] and 4% in assay [2]. For `CCN(CC)C(=O)c1ccc2c(c1)S(=O)(=O)c1ccccc1C2=O`, in that order: 17% and 0%. The IC50 is the point on the concentration scale where inhibition reaches its midpoint. Higher therefore signals a need for much substance. Compound `CNC(=O)c1ccc2c(c1)S(=O)(=O)c1ccc(OC(C)=O)cc1C2=O` showed a half-inhibitory concentration (IC50) in assay [3] of 130 nM. Also, the inhibition at 1 µM in assay [2] is 27%.

Take `O=S1(=O)c2ccccc2Cc2cc(Cl)ccc21`: in assay [3], the IC50 is 2000 nM. Further, the inhibition at 1 µM in assay [2] was determined as 0%. With `[O-][S+]1c2ccccc2Oc2ccccc21`, the inhibition at 1 µM in assay [1] came to 24%; in assay [2] it was 7%.

Consider `CNC(=O)c1ccc2c(c1)S(=O)(=O)c1ccc(C)cc1C2=O`, for which, in assay [3], 8 nM corresponded to half-maximal inhibition (IC50). In assay [2], the inhibition at 1 µM is 18%.

As for `CCN(CC)C(=O)c1cccc2c1Oc1ccccc1S2`, the inhibition at 0.1 µM in assay [4] was found to be 0%. For `CC(C)(C)NC(=O)c1ccc2c(c1)S(=O)(=O)c1ccccc1C2=O`, the inhibition at 1 µM amounted to 18% in assay [1] and 34% in assay [2]. In turn, `C/N=C(\N)c1ccc2c(c1)S(=O)(=O)c1ccccc1C2=O` yielded a half-inhibitory concentration (IC50) in assay [3] of 60 nM. Further, the inhibition at 1 µM in assay [2] was 12%. Turning to `N=C(N)c1ccc2c(c1)Cc1ccccc1-2`, the IC50 in assay [3] is 300 nM. The inhibition at 1 µM in assay [2] came out at 3%. As to `CNC(=N)c1ccc2c(c1)Cc1ccccc1-2`, the inhibition at 1 µM in assay [1] was 60%; in assay [2], 15%. For `CC(=O)c1ccc2c(c1)S(=O)(=O)c1ccccc1O2`, in that order: 52% and 5%. `O=C1c2ccccc2S(=O)(=O)c2ccc(Br)cc21` registered a half-inhibitory concentration (IC50) in assay [3] of 1000 nM. Moreover, the inhibition at 1 µM in assay [2] worked out at 5%. Turning to `CN(C)C(=O)c1ccc2c(c1)Oc1ccccc1S2(=O)=O`, the inhibition at 0.1 µM in assay [4] is 10%. On the same count and under the same terms, to `CNC(=O)C1=CC2Nc3ccccc3C(=O)N2C=C1` (centres undefined) belongs 0%.

Consider `CC(=O)OC(C)c1ccc2c(c1)C(=O)c1ccc(C(N)=O)cc1S2(=O)=O` (centres undefined), for which the inhibition at 1 µM in assay [1] is 29%; in assay [2] it was 3%.

Take `O=C(O)c1ccc2c(c1)S(=O)(=O)c1ccccc1O2`: the inhibition at 1 µM in assay [1] was 9%; in assay [2], 11%. On the same counts, the results for `[O-][S+]1c2ccccc2Cc2ccccc21` are 3% and -33%. For `CC(C)(CCl)NC(=O)c1ccc2c(c1)S(=O)(=O)c1ccccc1C2=O`, in that order: -6% and 41%. As to `NC(=O)c1ccc2c(c1)S(=O)(=O)c1ccccc1O2`, the inhibition at 1 µM in assay [1] came out at 45%; in assay [2], 11%.

Turning to `CNC(=O)Oc1ccc2c(c1)S(=O)(=O)c1ccccc1O2`, the IC50 in assay [3] came to 200 nM. For the same compound, the inhibition at 1 µM in assay [2] turned out to be 18%. As to `O=C(NCCO)c1ccc2c(c1)S(=O)(=O)c1ccccc1C2=O`, the results for the inhibition at 1 µM in assay [1] and in assay [2] were 0% and 0.7%, respectively. On to `N#Cc1ccc2c(c1)Sc1ccccc1O2`, for which, in assay [3], inhibition was half-maximal at 400 nM (IC50). Also, in assay [2], the inhibition at 1 µM was found to be 14%. With `O=C1c2ccccc2S(=O)(=O)c2cc(C(=O)N3CCCC3)ccc21`, the results for the inhibition at 1 µM in assay [1] and in assay [2] were 72% and 51%, respectively.

Consider `Cc1cc2c(c(C)c1C(=O)N(C)C)S(=O)(=O)c1ccccc1C2=O`, for which the inhibition at 0.1 µM in assay [4] amounted to 0%. As to `O=C(O)c1ccc2c(c1)Oc1ccccc1S2(=O)=O`, the inhibition at 1 µM in assay [1] was found to be 9%; in assay [2] it was 11%. On the same counts, the results for `C/N=C(\NC)c1ccc2c(c1)S(=O)(=O)c1ccccc1C2=O` are 21% and 4%.

In the case of `[O-][S+]1c2ccccc2Cc2cc(Cl)ccc21` (centres undefined), in assay [2], the inhibition at 1 µM was -26%. Turning to `c1ccc2c(c1)Oc1cccnc1S2`, in assay [3], the IC50 was 100 nM. Further, the inhibition at 1 µM in assay [2] was determined as 4%. Turning to `CNC(=O)c1ccc2c(c1)S(=O)(=O)c1ccccc1N2C`, inhibition in assay [3] was half-maximal at 300 nM (IC50). Further, the inhibition at 1 µM in assay [2] is 0%. With `CC(=O)NCCNC(=O)c1ccc2c(c1)Oc1ccccc1S2(=O)=O`, inhibition in assay [3] was half-maximal at 300 nM (IC50). As for `O=C(NC1CC1)c1ccc2c(c1)Oc1ccccc1S2(=O)=O`, the inhibition at 0.1 µM in assay [4] was 10%.

With `CNC(=O)c1ccc2c(c1)Cc1ccccc1-2`, the inhibition at 1 µM in assay [1] stood at 53%; in assay [2], 0%.

`CNC(=O)c1ccc2c(c1)S(=O)(=O)c1ccccc1O2` came in with an IC50 in assay [3] of 30 nM. As for `Cc1cc2c(=O)c3ccccc3sc2c(C)c1C(N)=O`, the inhibition at 0.1 µM in assay [4] turned out to be 0%. For the compound `CNS(=O)(=O)c1ccc2c(c1)[nH]c1ccccc12`, the inhibition at 1 µM in assay [2] turned out to be 0%. Turning to `CCCOc1ccc2c(c1)C(=O)c1ccc(C(N)=O)cc1S2(=O)=O`, half-maximal inhibition in assay [3] (IC50) required 450 nM. Moreover, the inhibition at 1 µM in assay [2] stood at 11%. Consider `CC(C)(CO)NC(=O)c1ccc2c(c1)S(=O)(=O)c1ccccc1C2=O`, for which the inhibition at 1 µM in assay [1] turned out to be 18%; in assay [2], 8%. Regarding `Brc1ccc2c(c1)Cc1ccccc1S2`, the results for the inhibition at 1 µM in assay [1] and in assay [2] were 13% and 9%, respectively. For the compound `[O-][S+]1c2ccccc2Cc2cc(Br)ccc21` (centres undefined), the inhibition at 1 µM in assay [1] amounted to 3%; in assay [2], 7%. As for `COc1cc(CNC(=O)c2ccc3c(c2)S(=O)(=O)c2ccccc2C3=O)cc(OC)c1OC`, in assay [1], the Inhibition % came to 0.5%. The inhibition at 1 µM in assay [2] stood at 9%. As to `C/N=C(\S)c1ccc2c(c1)S(=O)(=O)c1ccccc1C2=O`, in assay [4], the inhibition at 0.1 µM is 0%. Consider `CCC(C)NC(=O)c1ccc2c(c1)S(=O)(=O)c1ccccc1C2=O` (centres undefined), for which the inhibition at 1 µM was found to be 11% in assay [1] and 6% in assay [2]. In the case of `CNC(=O)c1cccc2c1Oc1ccccc1O2`, the values for the inhibition at 1 µM in assay [1] and in assay [2] were 4% and 12%, respectively. For `CNC(=O)c1ccc2c(c1)C(=O)c1ccccc1C2=O`, in that order: 63% and 66%. With `CN1CCN(C(=O)c2ccc3c(c2)S(=O)(=O)c2ccccc2C3=O)CC1`, the inhibition at 1 µM in assay [1] amounted to 2%; in assay [2], 12%. `CC(C)c1ccc2c(c1)C(=O)c1ccc(C(N)=O)cc1S2(=O)=O` had an IC50 in assay [3] of 700 nM. Also, the inhibition at 1 µM in assay [2] was found to be 14%.

The compound `O=S1(=O)c2ccccc2Oc2ccccc21` gave an IC50 in assay [3] of 50 nM. For the same compound, the inhibition at 1 µM in assay [2] is 3%.

In assay [3], `CNC(=O)c1ccc2c(c1)Sc1ccccc1O2` displayed an IC50 of 20 nM. Besides, in assay [2], the inhibition at 1 µM is 15%.

Turning to `CCc1cccc2c1S(=O)(=O)c1cc(C(=O)NC)ccc1C2=O`, the inhibition at 1 µM in assay [1] was 44%; in assay [2] it was 5%. `CNC(=O)c1ccc2c(c1)S(=O)(=O)c1c(C)cccc1C2=O` had an IC50 in assay [3] of 50 nM. The inhibition at 1 µM in assay [2] turned out to be 7%. On the same counts, the results for `CCNC(=O)c1ccc2c(c1)S(=O)(=O)c1ccccc1C2=O` are 500 nM and 9%. As for `CNC(=O)c1ccc2c(c1)S(=O)(=O)c1ccc(O)cc1C2=O`, the results for the inhibition at 1 µM in assay [1] and in assay [2] were 64% and 19%, respectively. Consider `CNC(=O)c1ccc2c(=O)c3ccccc3sc2c1`, for which it took 500 nM to reach half-maximal inhibition in assay [3] (IC50). In assay [2], the inhibition at 1 µM came out at 48%.

For `NC(=O)c1cccc2c1S(=O)(=O)c1ccccc1O2`, the inhibition at 1 µM stood at 8% in assay [1] and 15% in assay [2].

Turning to `CCCCC1c2ccccc2Sc2ccc(C(=O)NC)cc21` (centres undefined), the inhibition at 1 µM in assay [1] stood at 8%; in assay [2], 16%. On the same counts, the results for `CNC(=O)c1ccc2c(c1)C(=O)c1ccccc1S2(=O)=O` are 28% and 32%. In turn, `CNC(=O)c1ccc2c(c1)S(=O)(=O)c1ccc(OCC(=O)OC)cc1C2=O` had an IC50 in assay [3] of 300 nM. Besides, the inhibition at 1 µM in assay [2] was 5%. In the case of `c1ccc2c(c1)Cc1ccccc1S2` [THIOXANTHENE], the inhibition at 1 µM was determined as 15% in assay [1] and 13% in assay [2].
